Data published in ChEMBL document CHEMBL4385606, “3,5,7-Substituted Pyrazolo[4,3- d]pyrimidine Inhibitors of Cyclin-Dependent Kinases and Their Evaluation in Lymphoma Models” (J Med Chem, 2019).
pIC50: −log10 of the molar value. Active and inactive are the calls of the source. The rule behind the calls is not given here.

Experiments:
Mus musculus [1] = test: Ex vivo antitumor activity against human Mino cells xenografted NSG mouse decrease in phosphorylation of Rb at 780 residue at 5 to 10 mg/kg, iv measured after 24 hrs by immunoblotting analysis; assay type: functional, organism-based
Method in brief: (§1)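 Female NSG mice, 8-12 weeks old, implanted s.c. with lymphoma cells. Once tumors were palpable, mice received a single tail-vein i.v. dose (5 or 10 mg/kg) of compound dissolved in PBS. Mice were euthanized 24 h later. Tumors were excised, filtered through 45 µm nylon mesh and lysed, then proteins were analysed by immunoblotting.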

Homo sapiens [2] = organism: Homo sapiens; test: Induction of apoptosis in human Mino cells assessed as effect on BCL-xL protein expression at 12.5 nM after 2 to 24 hrs by immunoblotting analysis; assay type: functional, cell-based
Method in brief: (§2)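 Lymphoma cell lines were cultured as the providers instruct and exposed to compound at several doses or for several times. Lysates were run on SDS-PAGE and blotted to nitrocellulose. Blots were blocked, incubated overnight with primary antibodies diluted in PBS with 5% milk and 0.1% Tween 20, then with peroxidase-conjugated secondaries, and detected by chemiluminescence on a CCD camera.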

Mus musculus [3] = test: Ex vivo antitumor activity against human UPF1H cells xenografted NSG mouse decrease in phosphorylation of RNA polymerase 2 C-terminal domain at Ser 2 residue at 5 to 10 mg/kg, iv measured after 24 hrs by immunoblotting analysis; assay type: functional, organism-based; method in brief: as §1
[4] = target: Cyclin-dependent kinase 9 (Homo sapiens) (UniProt P50750); test: Inhibition of CDK9 in human Mino cells assessed as decrease in phosphorylation of Rb at Ser 608 residue at 12.5 nM by immunoblotting analysis; assay type: cell-based; conditions: TDE = time-dependent effect
Cyclin-dependent kinase 9 (Homo sapiens), sequence (P50750 whole entry, the tested form may be a part): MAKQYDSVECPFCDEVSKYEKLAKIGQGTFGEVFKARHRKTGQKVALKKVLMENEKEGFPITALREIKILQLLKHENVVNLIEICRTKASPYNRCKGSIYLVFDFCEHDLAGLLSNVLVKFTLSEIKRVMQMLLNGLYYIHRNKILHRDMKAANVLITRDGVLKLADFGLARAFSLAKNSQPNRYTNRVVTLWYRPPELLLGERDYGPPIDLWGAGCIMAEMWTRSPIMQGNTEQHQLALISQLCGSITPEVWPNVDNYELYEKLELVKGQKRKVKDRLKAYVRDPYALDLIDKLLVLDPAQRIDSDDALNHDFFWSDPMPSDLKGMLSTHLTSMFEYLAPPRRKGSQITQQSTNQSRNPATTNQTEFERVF
Method in brief: (§3)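 MINO lymphoma cells exposed to 12.5 nM for up to 24 h (time course). Lysates separated by SDS-PAGE, transferred to nitrocellulose, probed overnight with specific primary antibodies diluted in PBS with 5% milk and 0.1% Tween 20, then peroxidase-conjugated secondaries; chemiluminescence imaged with a CCD camera.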

Mus musculus [5] = test: Ex vivo antitumor activity against human UPF1H cells xenografted NSG mouse assessed as cleavage of PARP1 at 5 to 10 mg/kg, iv measured after 24 hrs by immunoblotting analysis; assay type: functional, organism-based; method in brief: as §1
Homo sapiens [6] = organism: Homo sapiens; test: Induction of apoptosis in human Mino cells assessed as caspase 3 activation at 1.5 to 12.5 nM after 24 hrs by immunoblotting analysis; assay type: functional, cell-based; method in brief: as §2
HeLa = test: Antiproliferative activity against human HeLa cells assessed as growth inhibition measured after 72 hrs by calcein AM dye-based fluorescence assay; assay type: functional, cell-based
Method in brief: (§4)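 Cells exposed in triplicate to six concentrations for 72 h; calcein AM added for 1 h, live-cell fluorescence read at 485/538 nm (ex/em). GI50 taken from dose-response curves.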

[7] = target: Cyclin-dependent kinase 7 (Homo sapiens) (UniProt P50613); test: Inhibition of CDK7 in human Mino cells assessed as decrease in phosphorylation of Rb at Ser 608 residue at 12.5 nM by immunoblotting analysis; assay type: cell-based; conditions: TDE = time-dependent effect
Cyclin-dependent kinase 7 (Homo sapiens), sequence (P50613 whole entry): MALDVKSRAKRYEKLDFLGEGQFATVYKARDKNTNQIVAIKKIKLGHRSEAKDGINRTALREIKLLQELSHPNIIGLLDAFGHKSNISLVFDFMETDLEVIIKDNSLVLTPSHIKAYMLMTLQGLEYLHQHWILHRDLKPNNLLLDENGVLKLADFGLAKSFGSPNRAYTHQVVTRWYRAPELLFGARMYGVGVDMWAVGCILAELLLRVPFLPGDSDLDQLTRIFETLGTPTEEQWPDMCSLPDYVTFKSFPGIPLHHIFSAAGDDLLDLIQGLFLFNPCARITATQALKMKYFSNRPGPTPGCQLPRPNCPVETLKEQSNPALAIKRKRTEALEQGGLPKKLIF
Method in brief: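 MINO lymphoma cells were treated at 12.5 nM, with time points over 24 h. Lysates were separated by SDS-PAGE and blotted to nitrocellulose. Phospho-RNA polymerase II CTD (Ser2, Ser5) and phospho-Rb (Ser608, Ser780) were probed with primary antibodies overnight and peroxidase-conjugated secondaries. Detection was by chemiluminescence on a CCD camera.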

[8] = target: Casein kinase I isoform delta (Homo sapiens, UniProt P48730); test: Inhibition of CK1delta (unknown origin)
Casein kinase I isoform delta, sequence (P48730 whole entry, canonical isoform): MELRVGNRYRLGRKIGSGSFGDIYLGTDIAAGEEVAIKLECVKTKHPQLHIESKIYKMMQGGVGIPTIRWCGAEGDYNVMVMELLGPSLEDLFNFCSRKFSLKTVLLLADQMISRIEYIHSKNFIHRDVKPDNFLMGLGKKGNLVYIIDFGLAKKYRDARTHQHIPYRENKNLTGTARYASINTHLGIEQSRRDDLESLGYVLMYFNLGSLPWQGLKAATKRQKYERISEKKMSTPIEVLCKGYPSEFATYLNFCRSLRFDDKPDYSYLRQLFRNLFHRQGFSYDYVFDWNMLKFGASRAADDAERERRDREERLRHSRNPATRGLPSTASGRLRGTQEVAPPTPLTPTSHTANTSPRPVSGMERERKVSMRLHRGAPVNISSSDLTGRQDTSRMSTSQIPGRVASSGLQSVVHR

CDK2/Cyclin A2 = CDK2/Cyclin A2 (Homo sapiens, UniProt P24941); test: Inhibition of GST-tagged CDK2/Cyclin-A2 (unknown origin) expressed in Escherichia coli using histone H1 as substrate measured in presence of [gamma-33P]ATP
[9] = target: Cyclin-dependent kinase 1/cyclin B1 (Homo sapiens, UniProt P06493); test: Inhibition of His-tagged CDK1/Cyclin-B1 (unknown origin) expressed in baculovirus infected Sf9 insect cells using histone H1 as substrate measured in presence of [gamma-33P]ATP
Cyclin-dependent kinase 1/cyclin B1, sequence (P06493 whole entry): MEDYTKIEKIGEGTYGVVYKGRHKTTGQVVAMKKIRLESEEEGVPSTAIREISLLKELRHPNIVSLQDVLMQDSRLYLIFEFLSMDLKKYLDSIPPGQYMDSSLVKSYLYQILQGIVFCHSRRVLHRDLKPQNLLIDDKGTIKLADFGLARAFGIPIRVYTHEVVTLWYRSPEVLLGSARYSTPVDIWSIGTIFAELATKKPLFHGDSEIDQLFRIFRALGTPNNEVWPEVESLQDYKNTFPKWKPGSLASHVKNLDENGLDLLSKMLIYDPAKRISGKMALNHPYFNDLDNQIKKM
Cyclin-dependent kinase 1/cyclin B1, sequence (P14635 whole entry, further chain): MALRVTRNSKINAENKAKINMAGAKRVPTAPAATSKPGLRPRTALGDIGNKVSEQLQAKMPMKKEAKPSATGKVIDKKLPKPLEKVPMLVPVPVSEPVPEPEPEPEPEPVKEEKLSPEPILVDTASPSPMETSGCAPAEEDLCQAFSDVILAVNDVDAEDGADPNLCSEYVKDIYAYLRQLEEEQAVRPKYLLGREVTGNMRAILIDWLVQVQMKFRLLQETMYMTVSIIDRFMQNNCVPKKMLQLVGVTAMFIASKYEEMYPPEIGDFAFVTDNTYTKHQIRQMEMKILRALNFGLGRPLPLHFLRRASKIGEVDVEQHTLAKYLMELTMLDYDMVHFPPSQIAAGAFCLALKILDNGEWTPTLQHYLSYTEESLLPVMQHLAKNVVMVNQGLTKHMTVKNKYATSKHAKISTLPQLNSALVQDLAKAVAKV
Method in brief: (§5)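 CDK/cyclin complexes tested in triplicate at minimum; IC50 values reported from those replicate determinations.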

OCI-Ly3 = test: Antiproliferative activity against human OCI-LY3 cells assessed as growth inhibition measured after 72 hrs by calcein AM dye-based fluorescence assay; assay type: functional, cell-based; conditions: OCI-Ly3, 72 h; method in brief: as §4
K562 = test: Antiproliferative activity against human K562 cells assessed as growth inhibition measured after 72 hrs by calcein AM dye-based fluorescence assay; assay type: functional, cell-based; conditions: K562, 72 h; method in brief: as §4
Mus musculus [10] = test: Ex vivo antitumor activity against human Mino cells xenografted NSG mouse assessed as effect on BCL-2 expression at 5 to 10 mg/kg, iv measured after 24 hrs by immunoblotting analysis; assay type: functional, organism-based
Method in brief: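 NSG mice bearing palpable s.c. tumors received a single i.v. dose (5 or 10 mg/kg) and were euthanized after 24 h. Excised tumors were filtered through 45 µm nylon mesh, lysed and run on SDS-PAGE, transferred to nitrocellulose, probed overnight with primary antibodies in PBS with 5% milk and 0.1% Tween 20, then peroxidase secondaries, with chemiluminescent detection.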

[11] = target: Cyclin-dependent kinase 9 (Homo sapiens) (UniProt P50750); test: Inhibition of CDK9 in human Mino cells assessed as decrease in phosphorylation of RNA polymerase 2 C-terminal domain at Ser 2 residue at 12.5 nM by immunoblotting analysis; assay type: cell-based; conditions: TDE = time-dependent effect; method in brief: as §3
Homo sapiens [12] = test: Antitumor activity against human Mino cells xenografted in NSG mouse assessed as inhibition of tumor growth at 10 mg/kg, iv administered daily measured every day during compound dosing by caliper method; assay type: functional, organism-based
Method in brief: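 Female NSG mice, 8-12 weeks old, given cells s.c.; once all had palpable tumors, daily i.v. tail-vein dosing at 10 mg/kg in PBS. Two perpendicular tumor diameters measured daily by caliper. Study ended when any mouse's tumor reached ≥2 cm. Groups: MINO n=10, MAVER-1 n=12, Hbl-2 n=8, VFN-M1 PDX n=10.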

[13] = target: Cyclin-dependent kinase 9 (Homo sapiens) (UniProt P50750); test: Inhibition of CDK9 in human Mino cells assessed as decrease in phosphorylation of RNA polymerase 2 C-terminal domain at Ser 5 residue at 12.5 nM by immunoblotting analysis; assay type: cell-based; conditions: TDE = time-dependent effect; method in brief: as §3
Mus musculus [14] = test: Ex vivo antitumor activity against patient derived VFN-M1 cells xenografted NSG mouse assessed as increase in cleaved caspase 7 expression at 10 mg/kg, iv measured after 24 hrs by immunoblotting analysis; assay type: functional, organism-based; method in brief: as §1
CDK7/Cyclin H/MNAT1 = CDK7/Cyclin H/MNAT1 (Homo sapiens, UniProt P50613); test: Inhibition of recombinant human N-terminal GST-His6-fused CDK7 (M1 to F346 residues)/N-terminal His-tagged cyclin H (M1 to L323 residues)/N-terminal His6-tagged MAT1 (M1 to S306 residues) expressed in baculovirus infected Sf9 insect cells using (YSPTSPS)2KK as substrate measured in presence of [gamma-33P]ATP; method in brief: as §5
CDK7/Cyclin H/MNAT1, sequence (P51946 whole entry, the tested form may be a part): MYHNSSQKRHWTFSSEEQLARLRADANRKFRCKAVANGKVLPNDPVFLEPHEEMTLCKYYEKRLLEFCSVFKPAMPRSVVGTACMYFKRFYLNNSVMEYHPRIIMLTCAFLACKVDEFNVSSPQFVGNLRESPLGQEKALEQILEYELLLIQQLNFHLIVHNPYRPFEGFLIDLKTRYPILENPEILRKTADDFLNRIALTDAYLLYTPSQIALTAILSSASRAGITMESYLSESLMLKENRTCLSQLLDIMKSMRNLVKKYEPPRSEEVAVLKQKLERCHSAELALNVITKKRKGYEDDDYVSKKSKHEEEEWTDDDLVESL
CDK7/Cyclin H/MNAT1, sequence (P50613 whole entry, the tested form may be a part): as the sequence (P50613 whole entry) above
CDK7/Cyclin H/MNAT1, sequence (P51948 whole entry, further chain, the tested form may be a part): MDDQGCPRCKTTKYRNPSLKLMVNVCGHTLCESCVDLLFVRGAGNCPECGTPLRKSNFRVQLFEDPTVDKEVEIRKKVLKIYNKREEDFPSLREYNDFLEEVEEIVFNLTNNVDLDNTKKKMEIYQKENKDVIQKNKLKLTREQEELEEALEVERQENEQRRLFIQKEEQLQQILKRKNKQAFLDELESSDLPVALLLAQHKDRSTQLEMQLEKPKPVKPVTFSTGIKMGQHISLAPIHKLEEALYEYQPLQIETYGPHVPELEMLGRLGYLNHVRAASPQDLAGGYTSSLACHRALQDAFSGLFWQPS

Maver1 = test: Antiproliferative activity against human Maver1 cells assessed as growth inhibition measured after 72 hrs by calcein AM dye-based fluorescence assay; assay type: functional, cell-based; conditions: Maver1, 72 h; method in brief: as §4
Mus musculus [15] = test: Ex vivo antitumor activity against human UPF1H cells xenografted NSG mouse decrease in phosphorylation of RNA polymerase 2 C-terminal domain at Ser 5 residue at 5 to 10 mg/kg, iv measured after 24 hrs by immunoblotting analysis; assay type: functional, organism-based; method in brief: as §1
OCI-Ly7 = test: Antiproliferative activity against human OCI-LY7 cells assessed as growth inhibition measured after 72 hrs by calcein AM dye-based fluorescence assay; assay type: functional, cell-based; conditions: OCI-Ly7, 72 h; method in brief: as §4

inhibition [4]: Tde
GI50 (HeLa): 21.6 nM
pIC50 (HeLa): 7.77
inhibition [7]: Tde
pIC50 [8]: 7.35
pIC50 (CDK2/Cyclin A2): 8.22
pIC50 [9]: 7.05
GI50 (OCI-Ly3): 7 nM
pIC50 (OCI-Ly3): 8.15
GI50 (K562): 36 nM
pIC50 (K562): 7.44
inhibition [11]: Tde
inhibition [13]: Tde
pIC50 (CDK7/Cyclin H/MNAT1): 6.91
GI50 (OCI-Ly7): 14 nM
pIC50 (OCI-Ly7): 7.85
SMILES: CC(C)c1n[nH]c2c(NCc3ccc(-c4ccccn4)cc3)nc(SCCN)nc12
Activity (Mus musculus [1]): Active
Activity (Homo sapiens [2]): inactive
Activity (Mus musculus [3]): Active
Activity (Mus musculus [5]): Active
Activity (Homo sapiens [6]): Active
Activity (Mus musculus [10]): inactive
TGI (Homo sapiens [12]): Active
Activity (Mus musculus [14]): Active
GI50 (Maver1): 13 nM
pIC50 (Maver1): 7.89
Activity (Mus musculus [15]): Active
